Laboratory results from PMC6407750 (Targeted Oncology, 2019).
Read-outs that look alike come from different tables or passages of the source.

Legend:
[1] = assay type: in vivo, human; conditions: single 200 mg dose; for AUC(0-inf) / Cmax / half-life: human, plasma, oral, 200 mg; for AUC(0-inf): AUC0–∞,obs; for AUC(0-inf) / Cmax: adjusted geometric mean; for half-life: t½, geometric mean [coefficient of variation (%)]
How it was run: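 Sixteen advanced solid tumour patients, fasted overnight and for 4 h post-dose, received 200 mg as an intact tablet or as the uncrushed tablet shaken to full dispersion in 20 mL of sucralose 4 mg/mL, menthol 2 mg/mL and benzoic acid 1 mg/mL, undiluted. Order was randomized, with a 7-day washout. Plasma was sampled predose to 48 h by LC–MS/MS. Analysis was non-compartmental, with adjusted geometric mean ratios and 90% CI.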

[2] = single dose, primarily Caucasian subjects, fasted state; cited from earlier work
[3] = assay type: in vivo, human; conditions: for AUC(0-inf): AUC0–∞,obs; for Tmax: median [range]
How it was run: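 Sixteen advanced solid tumour patients were enrolled. Each received a single oral 200 mg tablet after an overnight fast, either with ~240 mL water or directly after a ~950 kcal high-fat breakfast eaten within 30 min. No food was given for 4 h. Order was randomized, with a 7-day washout. Plasma was sampled predose and 0.5–48 h and measured by LC–MS/MS (detection limit 1 nM). Parameters were derived by non-compartmental analysis, with adjusted geometric mean ratios and 90% CI.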

[4] = administered with food compared to a fasted state; cited from earlier work
[5] = single 200 mg tablet, fed versus fasted

In the case of COc1cc(C(=O)NC2CCN(C)CC2)c(F)cc1Nc1ncc(C(F)(F)F)c(Oc2cccc3c2C(=O)N(C)C3)n1 [BI 853520], the AUC(0-inf) ([1]; liquid dispersion, fasted) was 31.5 µM·h, the AUC(0-inf) ([1]; tablet, fasted) was 32 µM·h and the Cmax ([1]; liquid dispersion, fasted) was 1610 nM. The Cmax ([1]; tablet, fasted) was 1720 nM, the half-life ([1]; liquid dispersion, fasted) was 18.4 h and the half-life ([1]; tablet, fasted) was 19.5 h. For the same compound, the “AUC0-tz adjusted GMR (90% CI) [tablet/liquid]” value ([1]; fasted) was 99.98 (92.28–108.33) %, the “AUC0–∞,obs adjusted GMR (90% CI) [tablet/liquid]” value ([1]; fasted) was 101.65 (93.57–110.42) % and the “Cmax adjusted GMR (90% CI) [tablet/liquid]” value ([1]; fasted) was 107.15 (98.79–116.22) %. The “tmax and t½, effect of dispersing in a liquid” value ([1]; liquid dispersion vs tablet) was “not affected”, the “observed terminal half-life (t½)” value [2] was 19 h and the t½ ([3]; fasted, single 200 mg tablet, geometric mean [coefficient of variation (%)], n=15) was 18.0 (22.6) h. It also gave a Cmax ([3]; fed, single 200 mg tablet, plasma, adjusted geometric mean) of 1640 nM, a Cmax ([3]; human, plasma, oral, 200 mg) of 1870 nM and a half-life ([3]; human, plasma, oral, 200 mg) of 18 h. The AUC(0-inf) ([3]; human, plasma, oral, 200 mg, fasted, single 200 mg tablet, adjusted geometric mean) was 39.9 µM·h, the AUC(0-inf) ([3]; human, plasma, oral, 200 mg, fed, single 200 mg tablet, adjusted geometric mean) was 39.2 µM·h and the Tmax ([3]; human, plasma, oral, 200 mg, fasted, single 200 mg tablet, n=15) was 3 h. The Tmax ([3]; human, plasma, oral, 200 mg, fed (high-calorie meal), single 200 mg tablet, n=15) was 4 h, the “tmax and t½ after a high-calorie meal compared with fasted patients” value ([3]; single 200 mg tablet) was “not different” and the “AUC0-tz adjusted GMR (90% CI) [fed/fasted]” value [3, 5] was 92.46 (74.24–115.16) %. The “AUC0–∞,obs adjusted GMR (90% CI) [fed/fasted]” value [3, 5] was 98.17 (78.53–122.74) % and the “Cmax adjusted GMR (90% CI) [fed/fasted]” value [3, 5] was 87.34 (71.04–107.38) %.
In the case of C[C@]12CC[C@H](O)CC1=CC[C@@H]1[C@@H]2CC[C@]2(C)C(c3cccnc3)=CC[C@@H]12 [abiraterone], the “increase in the area under the plasma concentration–time curve (AUC)” value [4] is given as 1000%.
